Assays:
[1] = target: T1, Adrenergic receptor alpha-1 (Rattus norvegicus, UniProt P15823+P23944+P43140); experiment: Displacement of [3H]prazosin from adrenoceptor alpha1 in Sprague-Dawley rat brain after 45 mins by scintillation counting
T1 sequence (P15823 whole entry): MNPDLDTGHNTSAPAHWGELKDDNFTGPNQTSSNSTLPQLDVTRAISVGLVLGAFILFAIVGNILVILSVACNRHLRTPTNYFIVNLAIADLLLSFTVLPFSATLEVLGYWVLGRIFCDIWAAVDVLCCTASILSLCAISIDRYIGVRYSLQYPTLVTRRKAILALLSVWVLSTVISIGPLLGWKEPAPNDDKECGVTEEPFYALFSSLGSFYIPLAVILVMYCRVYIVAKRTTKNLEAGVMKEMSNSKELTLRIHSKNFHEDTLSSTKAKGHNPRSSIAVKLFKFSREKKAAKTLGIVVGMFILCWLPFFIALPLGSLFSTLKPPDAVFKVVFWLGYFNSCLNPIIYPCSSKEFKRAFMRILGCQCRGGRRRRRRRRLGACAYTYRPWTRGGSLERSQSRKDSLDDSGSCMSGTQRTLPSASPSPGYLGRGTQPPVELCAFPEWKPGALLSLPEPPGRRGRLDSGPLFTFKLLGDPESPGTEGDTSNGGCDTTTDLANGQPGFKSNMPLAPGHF
T1 sequence (P23944 whole entry): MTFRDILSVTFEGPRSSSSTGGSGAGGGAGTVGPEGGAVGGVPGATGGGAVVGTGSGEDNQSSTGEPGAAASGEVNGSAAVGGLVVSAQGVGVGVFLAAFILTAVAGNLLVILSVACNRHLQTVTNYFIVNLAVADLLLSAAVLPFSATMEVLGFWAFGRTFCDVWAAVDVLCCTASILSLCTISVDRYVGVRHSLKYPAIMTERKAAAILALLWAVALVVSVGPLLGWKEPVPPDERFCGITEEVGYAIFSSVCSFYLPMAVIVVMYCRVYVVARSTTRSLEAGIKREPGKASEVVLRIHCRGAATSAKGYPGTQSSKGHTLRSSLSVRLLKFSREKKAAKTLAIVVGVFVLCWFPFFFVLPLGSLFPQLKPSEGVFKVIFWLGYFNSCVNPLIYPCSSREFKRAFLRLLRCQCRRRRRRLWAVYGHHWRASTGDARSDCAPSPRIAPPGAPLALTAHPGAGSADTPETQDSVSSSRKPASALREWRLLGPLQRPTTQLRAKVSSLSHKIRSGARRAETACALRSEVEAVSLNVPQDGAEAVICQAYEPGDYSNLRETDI
T1 sequence (P43140 whole entry): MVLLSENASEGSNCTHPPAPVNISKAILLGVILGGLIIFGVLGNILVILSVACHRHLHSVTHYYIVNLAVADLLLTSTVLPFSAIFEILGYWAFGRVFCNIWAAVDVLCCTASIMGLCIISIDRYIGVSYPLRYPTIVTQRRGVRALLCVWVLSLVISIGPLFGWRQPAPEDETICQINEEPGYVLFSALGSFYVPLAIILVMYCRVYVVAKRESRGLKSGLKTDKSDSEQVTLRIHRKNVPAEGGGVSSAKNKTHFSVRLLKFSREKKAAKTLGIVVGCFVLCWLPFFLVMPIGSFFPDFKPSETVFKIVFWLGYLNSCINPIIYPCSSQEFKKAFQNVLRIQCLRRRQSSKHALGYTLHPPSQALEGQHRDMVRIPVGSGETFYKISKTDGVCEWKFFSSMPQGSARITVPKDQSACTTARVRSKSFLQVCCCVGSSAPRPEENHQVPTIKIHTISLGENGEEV
Procedure, shortened: (§1)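 Crude P2 membranes from male Sprague–Dawley rat brain (250–280 g), 0.2–0.3 mg protein. Radioligand 1 nM: [3H]2BFI for I2, [3H]prazosin for α1, [3H]RX821002 for α2. Non-specific binding defined by 10 µM BU224 (I2), 10 µM phenylephrine (α1) or 10 µM rauwolscine (α2). 11 concentrations from 0.01 nM to 100 µM, triplicate, 45 min at RT. Filtration and scintillation counting; Ki by Cheng–Prusoff.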

[2] = Displacement of [3H]BFI from imidazoline I2 receptor in Sprague-Dawley rat brain membranes after 45 mins by scintillation counting; format: cell membranes, Membrane; procedure, shortened: as §1
[3] = target: T2, Alpha-2A adrenergic receptor (Homo sapiens, UniProt P08913); experiment: Agonist activity at human adrenoceptor alpha2A expressed in CHOK1 cells assessed as stimulation of agonist-induced [35S]GTPgammaS binding by scintillation counting; format: functional, cell-based, CHO-K1
T2 sequence (P08913 whole entry): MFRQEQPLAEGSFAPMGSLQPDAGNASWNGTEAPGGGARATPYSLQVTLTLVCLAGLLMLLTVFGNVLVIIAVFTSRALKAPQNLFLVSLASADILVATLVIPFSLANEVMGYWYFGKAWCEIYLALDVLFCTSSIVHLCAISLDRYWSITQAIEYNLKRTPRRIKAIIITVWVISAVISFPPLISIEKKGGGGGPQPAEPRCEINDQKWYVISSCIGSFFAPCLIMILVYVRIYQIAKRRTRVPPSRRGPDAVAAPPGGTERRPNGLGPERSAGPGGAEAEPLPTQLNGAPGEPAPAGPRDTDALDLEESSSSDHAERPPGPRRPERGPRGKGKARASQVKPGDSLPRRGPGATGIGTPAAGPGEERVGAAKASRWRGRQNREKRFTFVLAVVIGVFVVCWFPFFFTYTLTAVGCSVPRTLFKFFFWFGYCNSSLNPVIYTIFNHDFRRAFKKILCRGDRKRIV
Procedure, shortened: (§2)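 Membranes from CHO-K1 cells stably expressing human α2A-adrenoceptor; 5 µg protein incubated with serial dilutions of agonist and 0.1 nM [35S]GTPγS in Tris buffer pH 7.4 with 1 µM GDP, MgCl2, NaCl, 30 min at RT. Filtered and counted by scintillation.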

[4] = target: Nischarin (Rattus norvegicus, UniProt Q4G017); experiment: Displacement of [3H]clonidine from imidazoline I1 receptor in Sprague-Dawley rat kidney membranes after 45 mins by scintillation counting; format: cell membranes, Membrane
Procedure, shortened: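 Crude P2 membranes from male Sprague–Dawley rat kidney, 0.2–0.5 mg protein. […] Specific binding defined by 10 µM rilmenidine. 11 concentrations from 0.01 to 100 µM, 50 mM Tris-HCl pH 7.4, 45 min at RT. Filtration and scintillation counting; IC50.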

[5] = target: T3, Alpha-2A adrenergic receptor (Homo sapiens) (UniProt P08913); experiment: Agonist activity at human adrenoceptor alpha2A expressed in CHOK1 cells assessed as stimulation of agonist-induced [35S]GTPgammaS binding by scintillation counting assay relative to noradrenaline; format: functional, cell-based; settings: CHO-K1
T3 sequence (whole entry): T2 sequence (P08913 whole entry)
Procedure, shortened: as §2, with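 “scintillation. EC50 and intrinsic activity relative to noradrenaline; means from 3 independent experiments.” for “scintillation.”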

Chain of Nischarin (Q4G017 whole entry): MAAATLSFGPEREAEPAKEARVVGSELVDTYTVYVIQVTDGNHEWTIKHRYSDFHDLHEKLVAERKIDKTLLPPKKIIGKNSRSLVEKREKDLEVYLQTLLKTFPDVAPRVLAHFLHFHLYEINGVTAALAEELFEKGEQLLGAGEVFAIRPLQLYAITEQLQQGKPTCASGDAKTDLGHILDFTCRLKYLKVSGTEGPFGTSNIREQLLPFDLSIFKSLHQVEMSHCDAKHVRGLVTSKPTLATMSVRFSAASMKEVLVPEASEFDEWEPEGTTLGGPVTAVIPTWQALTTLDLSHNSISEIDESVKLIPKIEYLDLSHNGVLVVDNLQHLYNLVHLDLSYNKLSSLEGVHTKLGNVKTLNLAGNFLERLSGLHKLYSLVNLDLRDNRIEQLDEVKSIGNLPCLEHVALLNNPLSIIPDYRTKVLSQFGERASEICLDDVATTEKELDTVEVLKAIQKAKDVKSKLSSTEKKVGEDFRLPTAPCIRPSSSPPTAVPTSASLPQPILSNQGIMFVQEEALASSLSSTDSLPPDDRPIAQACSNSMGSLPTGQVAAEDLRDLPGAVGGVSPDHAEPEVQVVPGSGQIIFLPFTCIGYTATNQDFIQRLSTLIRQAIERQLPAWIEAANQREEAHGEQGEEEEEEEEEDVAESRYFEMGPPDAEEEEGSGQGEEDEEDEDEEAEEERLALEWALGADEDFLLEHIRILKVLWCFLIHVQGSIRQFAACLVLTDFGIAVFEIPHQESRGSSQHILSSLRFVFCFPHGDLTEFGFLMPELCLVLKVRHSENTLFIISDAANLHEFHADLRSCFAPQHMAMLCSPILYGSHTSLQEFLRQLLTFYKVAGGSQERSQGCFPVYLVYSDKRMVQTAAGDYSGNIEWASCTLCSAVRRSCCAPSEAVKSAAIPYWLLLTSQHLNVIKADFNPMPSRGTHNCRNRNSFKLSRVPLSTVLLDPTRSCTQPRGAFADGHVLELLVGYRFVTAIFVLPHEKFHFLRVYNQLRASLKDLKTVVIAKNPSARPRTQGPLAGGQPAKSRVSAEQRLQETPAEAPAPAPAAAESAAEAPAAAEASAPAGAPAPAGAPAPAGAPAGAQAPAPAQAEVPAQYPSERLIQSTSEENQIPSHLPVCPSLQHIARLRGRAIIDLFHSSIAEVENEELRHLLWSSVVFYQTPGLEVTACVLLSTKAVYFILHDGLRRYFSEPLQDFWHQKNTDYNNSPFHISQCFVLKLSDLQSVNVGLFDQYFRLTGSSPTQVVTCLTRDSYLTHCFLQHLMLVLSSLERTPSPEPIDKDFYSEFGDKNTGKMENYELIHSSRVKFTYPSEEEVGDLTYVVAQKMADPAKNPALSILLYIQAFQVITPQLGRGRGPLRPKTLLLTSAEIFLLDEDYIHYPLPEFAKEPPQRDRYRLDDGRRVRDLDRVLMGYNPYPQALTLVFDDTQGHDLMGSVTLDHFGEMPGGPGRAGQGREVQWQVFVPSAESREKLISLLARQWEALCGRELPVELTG

| SMILES | Ki [1] | Ki [2] | EC50 [3] | IC50 [4] | Emax [5] |
| --- | --- | --- | --- | --- | --- |
| Cl.Clc1cccc2cnn(CC3=NCCN3)c12 | 0.0141 µM | 0.554 µM | 16.6 µM | 0.856 µM | 7.4% |
| Cl.c1ccc2c(c1)cnn2CC1=NCCN1 | 0.272 µM | 42.2 µM | 4.5 µM | 19.4 µM | 6.3% |
| Cc1cccc2cnn(CC3=NCCN3)c12.Cl | 0.101 µM | 6.84 µM | 17.4 µM | 96.4 µM | 6.3% |

From ChEMBL document CHEMBL1926556, “Synthesis and biological activities of 2-[(heteroaryl)methyl]imidazolines” (Bioorg Med Chem, 2012)
